Values joined by “and” are separate entries in the source; they are usually repeats but may differ in a detail not shown here. Identical values can stand only once.

The test system of experiment [1] is Canis familiaris. Nature of the experiment: Left ventricular refractory period was determined by intraduodenal administration of two dosages of 10 mg/kg of (high dose) compound in anesthetized dogs. Value was reported for experiment 1. Type of experiment: functional, Canis lupus familiaris, Cardiac ventricle. Summed up:
(§1)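 Anesthetized dogs received two intraduodenal doses, the second cumulative (low dose/high dose). Left ventricular FRP and CT were measured 15, 30 and 45 min after dosing. Heart rate and mean blood pressure were taken during nonpacing intervals. Values are percent change from control. The vehicle was 5% dextrose in water/tragacanth. Activity was defined as ≥12% prolongation of FRP or CT.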

For experiment [2], the system named is Canis familiaris. Nature of the experiment: Left ventricular refractory period was determined by intraduodenal administration of two dosages (high/low) of 10 g/kg of compound in anesthetized dogs. Value was reported for experiment 3. Format: functional, Canis lupus familiaris, Cardiac ventricle. Particulars: in the assay text read “10 mg/kg” for “10 g/kg”. Summed up:
(§2)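 Anesthetized dogs, usually given two intraduodenal doses, with the second dose cumulative (low/high). Left ventricular FRP and CT were determined at 15, 30 and 45 min after dosing. HR and BP were measured during nonpacing intervals. Values are % change from control at low/high dose, for individual animals. The vehicle-stability set used 5% dextrose in water/tragacanth (n = 8).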

The subject of experiment [3] is Canis familiaris. Kind of experiment: Mean arterial blood pressure was determined by intraduodenal administration of two dosages of 3 mg/kg of (high dose) compound in anesthetized dogs. Value was reported for experiment 2. Type of experiment: functional, Canis lupus familiaris. A digest of the protocol:
as §2

The test system of experiment [4] is Canis familiaris. Nature of the experiment: Mean arterial blood pressure was determined by intraduodenal administration of two dosages of 10 mg/kg of (high dose) compound in anesthetized dogs. Value was reported for experiment 3. Format: functional, Canis lupus familiaris. Summed up:
as §2

The species named for experiment [5] is Canis familiaris. Kind of experiment: In vitro electrophysiological evaluation in canine cardiac Purkinje fibres reported as maximum percent change Vmax concentration range of 0.01-100 uM; […]. Format: functional. The settings on record: Canis lupus familiaris; Purkinje fiber. Summed up:
(§3)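 Canine cardiac Purkinje fibers, intracellular recording, paced at a basic cycle length of 1 s. APD95 and Vmax are recorded together across cumulative concentrations. Compound is a 10 mM aqueous stock diluted into Tyrode's solution. Each fiber is used once as its own control. Readouts are percent change from control at 10 μM, and the maximum change with the concentration where it occurred.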

Experiment [6] is filed under the species Canis familiaris. Nature of the experiment: In vitro electrophysiological evaluation in canine cardiac ventricular muscle reported as % change for the functional refractory period (FRP) concentration range of 0.1-100 uM. On the set-up: species or system Canis lupus familiaris, Muscle tissue. A digest of the protocol:
(§4)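 Canine right ventricular/papillary muscle strips in oxygenated Tyrode's, extracellular extra-stimulus conduction-interval method. FRP and CT are read from conduction-interval curves before and during rising concentrations. Compound is a 10 mM aqueous stock diluted into Tyrode's. Each strip is used once as its own control. Readouts are percent change from control at 10 μM, plus the maximum change with its concentration.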

The species named for experiment [7] is Canis familiaris. Kind of experiment: In vitro electrophysiological evaluation in canine cardiac Purkinje fibres reported as percent change Vmax concentration range of 0.01-100 uM; […]. Format: functional. The settings on record: Canis lupus familiaris; Purkinje fiber. Summed up:
as §3

Experiment [8] deals with Canis familiaris. Kind of experiment: Conduction time was determined by intraduodenal administration of two dosages of 1 mg/kg (low dose) of compound in anesthetized dogs. Value was reported for experiment 3. Type of experiment: functional, Canis lupus familiaris. A digest of the protocol: (§5)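 Anesthetized dogs given the compound intraduodenally, generally as two doses with the second a cumulative total (low/high). FRP and CT measured at 15, 30 and 45 min after dosing. HR and BP taken during nonpacing intervals. Values are percent change from control per animal. Activity criterion is FRP or CT prolonged ≥12%. Vehicle: 5% dextrose in water/tragacanth.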

The test system of experiment [9] is Canis familiaris. Kind of experiment: Heart rate was determined by intraduodenal administration of two dosages of 1 mg/kg of (low dose) compound in anesthetized dogs. Value was reported for experiment 2. Type of experiment: functional, Canis lupus familiaris. A digest of the protocol:
as §5

For experiment [10], the species on record is Canis familiaris. Nature of the experiment: In vitro electrophysiological evaluation in canine cardiac Purkinje fibres reported as percent change Vmax concentration range of 1-100 uM. The settings on record: Canis lupus familiaris; Purkinje fiber. Type of experiment: functional. Summed up: as §3
Experiment [11] relates to Canis familiaris. Nature of the experiment: Conduction time was determined by intraduodenal administration of two dosages of 3 mg/kg (high dose) of compound in anesthetized dogs. Value was reported for experiment 3. Type of experiment: functional, Canis lupus familiaris. A digest of the protocol:
as §5

For experiment [12], the species on record is Canis familiaris. Nature of the experiment: In vitro electrophysiological evaluation in canine cardiac ventricular muscle reported as maximum % change for conduction time(CT) at 0.1-100 uM concentration range; Minimal (<IO%increase or a decrease in CT). Format: functional, Canis lupus familiaris, Muscle tissue. A digest of the protocol: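 Canine right ventricle and papillary muscle strips in oxygenated Tyrode's solution, fitted with stimulating and recording electrodes. The extra-stimulus conduction-interval method was adapted for in vitro use. FRP and CT were read from a conduction-interval curve before and after various compound concentrations, and expressed as percent change from control. Compounds were taken from 10 mM deionized-water stock into Tyrode's. Each strip was used once as its own control.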

Experiment [13] is filed under the species Canis familiaris. Kind of experiment: In vitro electrophysiological evaluation in canine cardiac Purkinje fibres reported as percent change Vmax concentration range of 0.1-10 uM. Format: functional. The settings on record: Canis lupus familiaris; Purkinje fiber. A digest of the protocol:
as §3

The species entered for experiment [14] is Canis familiaris. Nature of the experiment: In vitro electrophysiological activity in canine cardiac Purkinje fibres given as maximum % change for action potential duration at 0.1-10 uM concentration. Format: functional, Canis lupus familiaris, Purkinje fiber. A digest of the protocol: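 Canine cardiac Purkinje fibres, intracellular recording at 1 s basic cycle length, over cumulative concentration ranges. Compound 10 mM stock in deionized water diluted into Tyrode's. Each fibre used once as its own control. Value is the maximum % change from control in APD at 95% repolarization, with the concentration where it occurred; both values given if a biphasic response (>20% reversal) occurred.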

The species entered for experiment [15] is Canis familiaris. Kind of experiment: In vitro electrophysiological evaluation in canine cardiac Purkinje fibres reported as percent change Vmax concentration range of 0.1-100 uM; Minimal (<IO%increase or a decrease in CT). Format: functional. The settings on record: Canis lupus familiaris; Purkinje fiber. A digest of the protocol:
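Canine cardiac Purkinje fibres, intracellular microelectrode recording, paced at a basic cycle length of 1 s. APD95 and Vmax read simultaneously. Compound: 10 mM stock in deionized water, diluted into Tyrode's solution, tested over the stated concentration range. Each fibre used once as its own control. Result is % change from control, given at 10 µM or as the maximum with its concentration. M = <10% decrease or an increase in Vmax.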

Experiment [16] deals with Canis familiaris. Nature of the experiment: Heart rate was determined by intraduodenal administration of two dosages of 3 mg/kg of (low dose) compound in anesthetized dogs. Value was reported for experiment 1. Format: functional, Canis lupus familiaris. A digest of the protocol: (§6)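 Anesthetized dogs; compound given intraduodenally, generally as two doses, the second a cumulative (high) dose. LV functional refractory period and conduction time measured 15, 30 and 45 min after dosing; heart rate and blood pressure measured during nonpacing intervals. Values are % change from control, given per individual animal. Active if FRP or CT prolonged by ≥12%.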

Experiment [17] concerns Canis familiaris. Nature of the experiment: Left ventricular refractory period was determined by intraduodenal administration of two dosages of 3 mg/kg of (high dose) compound in anesthetized dogs. Value was reported for experiment 2. Type of experiment: functional, Canis lupus familiaris, Cardiac ventricle. Summed up: as §2
Experiment [18] relates to Canis familiaris. Kind of experiment: Heart rate was determined by intraduodenal administration of two dosages of 1 mg/kg of (low dose) compound in anesthetized dogs. Value was reported for experiment 3. Format: functional, Canis lupus familiaris. A digest of the protocol:
as §5

Experiment [19] is filed under the species Canis familiaris. Nature of the experiment: In vitro electrophysiological evaluation in canine cardiac Purkinje fibres reported as % change for action potential duration at 1-100 uM concentration range. Type of experiment: functional, Canis lupus familiaris, Purkinje fiber. A digest of the protocol:
as §3

Experiment [20] is filed under the species Canis familiaris. Kind of experiment: In vitro electrophysiological evaluation in canine cardiac ventricular muscle reported as maximum % change for functional refractory period (FRP) at 0.1-10 uM concentration range. Set-up: species or system Canis lupus familiaris, Muscle tissue.
Experiment [21] deals with Canis familiaris. Kind of experiment: Mean arterial blood pressure was determined by intraduodenal administration of two dosages of 3 mg/kg of (low dose) compound in anesthetized dogs. Value was reported for experiment 1. Type of experiment: functional, Canis lupus familiaris. Summed up:
as §1

The test system of experiment [22] is Canis familiaris. Kind of experiment: Conduction time was determined by intraduodenal administration of two dosages of 3 mg/kg (low dose) of compound in anesthetized dogs. Value was reported for experiment 1. Type of experiment: functional, Canis lupus familiaris. Summed up: as §6
For experiment [23], the species on record is Canis familiaris. Nature of the experiment: In vitro electrophysiological evaluation in canine cardiac ventricular muscle reported as % change for conduction time(CT) at 0.1-10 uM concentration range; Minimal (<IO%increase or a decrease in CT). Type of experiment: functional, Canis lupus familiaris, Muscle tissue. Summed up:
as §4

Take `CCCCCCC[N+](CC)(CC)CCCCc1ccc(Cl)cc1.O=P([O-])(O)O` [CLOFILIUM PHOSPHATE]: the “LV FRP” value is given as 22% in the experiment on Canis familiaris [1] and 2% with Canis familiaris [17]. This molecule also had a L with Canis familiaris [2] of 23%. Also, the results for the Mean blood pressure with Canis familiaris [3], with Canis familiaris [4] and in the experiment on Canis familiaris [21] were -14%, 4% and -7%, respectively. For the same molecule, the Vmax is < 10% in the experiment filed under Canis familiaris [5]; < 10% in the experiment listed under Canis familiaris [7]; -50% and -49% in the experiment listed under Canis familiaris [10]; -11% in the experiment filed under Canis familiaris [13]; < 10% in the experiment listed under Canis familiaris [15]. Also, in the experiment filed under Canis familiaris [6], the “FRP at 10microM” value was -3%. Moreover, the CT in the experiment with Canis familiaris [8] is recorded as 0%; in the experiment on Canis familiaris [11], -7%; in the experiment filed under Canis familiaris [12], <10%; with Canis familiaris [22], -4%; in the experiment listed under Canis familiaris [23] it was <10%. Further, the HR in the experiment with Canis familiaris [9] is given as -2%; with Canis familiaris [16] it was -9%; in the experiment with Canis familiaris [18], -2%. The APD95 was 52% in the experiment filed under Canis familiaris [14]; 49% and 18% in the experiment listed under Canis familiaris [19]. Also, the FRP in the experiment listed under Canis familiaris [20] stood at 38%.

Values taken from ChEMBL document CHEMBL1123566, “Synthesis and cardiac electrophysiological activity of 2- and 3-[(substituted phenyl)alkyl]quinuclidines. Structure-activity relationships” (1987).
